Measurements reported in publication PMC6482285 (Chembiochem : a European journal of chemical biology, 2014).
Values joined by “and” are separate entries in the source; they are usually repeats but may differ in a detail not shown here. Identical values can stand only once. Values belong to the compound of their own block, whether it stands above or below them.

Tests used:
Assay type in all cases: biochemical
[1] = target: T1, eEF-2K (Homo sapiens, UniProt O00418); assay: ADP binding to eEF-2K
[2] = target: T1, eEF-2K; assay: time dependent inhibition
Method in brief: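 eEF-2K (100 nM) incubated with test compound (0–500 μM) for 0–120 min in 25 mM HEPES pH 7.5, BSA, DTT, 5% DMSO. ADP protection used 0/250 μM compound ± 4 mM ADP; glutathione used 2.5 mM for 1 h. Diluted 50-fold into 30 °C assay buffer (150 μM CaCl2, 1 μM calmodulin, 50 μM peptide), started with 100 μM [γ-32P]ATP, read by P81 counting. E•I* formation fitted exponentially or globally for Kd, k2.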

[3] = target: T1, eEF-2K; assay: recovery experiments after 50-fold dilution, loss of E•I*
[4] = target: T1, eEF-2K; assay: eEF-2K kinase assay, dose response; details: 100 μM ATP
[5] = target: eEF-2K C146A (Homo sapiens, UniProt O00418, C146A); assay: kinase dose response and recovery assays with the C146A mutant
[6] = target: eEF-2K Y236F (Homo sapiens, UniProt O00418, Y236F); assay: kinase dose response and recovery assays with the Y236F mutant
[7] = target: eEF-2K C146S (Homo sapiens, UniProt O00418, C146S); assay: kinase dose response and recovery assays with the C146S mutant
[8] = 1 mM, 1 hour incubation, rapidly diluted

Ki [1]: ~1 mM
Compound: Nc1ncnc2c1ncn2[C@@H]1O[C@H](COP(=O)(O)OP(=O)(O)O)[C@@H](O)[C@H]1O [ADP]

kobs for the formation of E•I* complex ([2]; MDP 500 μM): 0.0031 ± 0.0002 s⁻¹
kobs for the loss of the E•I* complex (recovery of activity) ([3]; MDP 500 μM, 60 min, diluted 50-fold): 0.00056 s⁻¹ and 0.00056 ± 0.00003 s⁻¹
h (hill coefficient) ([4]; 60 minutes preincubation): 0.93 ± 0.01
Compound: COc1cccc(C2C(C#N)C(=O)NC(=O)C2C#N)c1 (stereo not shown) [MDP, 4-(3-methoxyphenyl)-2,6-dioxo-3,5-piperidinedicarbonitrile]

Kd [2]: 140 µM
kobs for the formation of the E•I* complex ([2]; DFTD 250 μM in the absence of ADP): 0.0015 ± 0.0003 s⁻¹
kobs for the formation of the E•I* complex ([2]; DFTD 250 μM in the presence of ADP (4 mM)): 0.0002 ± 0.00003 s⁻¹
effect of glutathione on the inactivation or the reversibility rate ([2]; DFTD 250 μM pre-incubated with 2.5 mM glutathione for 1 hour): no significant effect
enzyme covalently bound at saturation ([2]; at saturation): approximately 75%
slow equilibrium on the enzyme (=k2/k-2) ([2]; global fit of Figures 2B and 2C): 2.8
k2 (inactivation step) ([2]; global fit of time-dependent and recovery experiments, KinTek Global Explorer): 0.0017 s⁻¹
k-2 (disappearance of E•I*) ([3]; 250 μM, 1 hour incubation, 50-fold dilution, first order fit): 0.0006 s⁻¹
recovery of enzyme activity after dilution ([3]; wild type, 1 mM, 1 hour incubation, rapidly diluted): slow recovery of activity
IC50 [5]: 890 µM
time-dependence of inhibition [5]: no time-dependence
IC50 [6]: 105 µM
recovery of enzyme activity after dilution [6, 8]: slow recovery of activity
IC50 ([4]; apparent IC50, 10 minute incubation): 110 µM
IC50 [7]: 655 µM
time-dependence of inhibition [7]: no time-dependence
Compound: N#CC1=C(N)SC(N)=C(C#N)C1c1ccccc1F [DFTD, 2,6-diamino-4-(2-fluorophenyl)-4H-thiopyran-3,5-dicarbonitrile]
recovery of enzyme activity after dilution [5, 8]: maximal activity was attained immediately
recovery of enzyme activity after dilution [7, 8]: maximal activity was attained immediately
